≈ marks a conversion by molar mass, not a printed value.
test system: SK-OV-3; assay: Anticancer activity against human SKOV3 cells after 72 hrs by MTT assay; settings: SK-OV-3, 72 h

| Compound | IC50 [µg/mL] |
| --- | --- |
| N#Cc1c(F)c(Cl)c2c(C(=O)c3ccccc3)c3n(c(=N)c2c1F)CCO3 | 29.2 (≈ 75.7 µM) |
| N#Cc1c(Cl)c(Cl)c2c(C(=O)c3ccccc3)c3n(c(=N)c2c1Cl)CCN3 | 19.7 (≈ 47.2 µM) |
| COc1ccc(C(=O)c2c3n(c(=N)c4c(F)c(C#N)c(F)c(F)c24)CCO3)cc1 | 0.2 (≈ 0.501 µM) |
| Cc1ccc(C(=O)c2c3n(c(=N)c4c(Cl)c(C#N)c(Cl)c(Cl)c24)CCCN3)cc1 | 826 (≈ 1850 µM) |
| N#Cc1c(Cl)c(Cl)c2c(C(=O)c3ccccc3)c3n(c(=N)c2c1Cl)CCO3 | 17.4 (≈ 41.6 µM) |

test system: HL-60; assay: Anticancer activity against human HL60 cells after 48 hrs by MTT assay; settings: HL-60, 48 h

| Compound | IC50 [µg/mL] |
| --- | --- |
| COc1ccc(C(=O)c2c3n(c(=N)c4c(F)c(C#N)c(F)c(Cl)c24)CCN3)cc1 | 0.2 (≈ 0.482 µM) |
| COc1ccc(C(=O)c2c3n(c(=N)c4c(F)c(C#N)c(F)c(F)c24)CCN3)cc1 | 0.5 (≈ 1.26 µM) |
| COc1ccc(C(=O)c2c3n(c(=N)c4c(Cl)c(C#N)c(Cl)c(Cl)c24)CCN3)cc1 | 0.3 (≈ 0.67 µM) |
| N#Cc1c(F)c(Cl)c2c(C(=O)c3ccccc3)c3n(c(=N)c2c1F)CCO3 | 1.5 (≈ 3.89 µM) |
| N#Cc1c(Cl)c(Cl)c2c(C(=O)c3ccccc3)c3n(c(=N)c2c1Cl)CCN3 | 0.8 (≈ 1.92 µM) |
| COc1ccc(C(=O)c2c3n(c(=N)c4c(F)c(C#N)c(F)c(F)c24)CCO3)cc1 | 0.1 (≈ 0.25 µM) |
| Cc1ccc(C(=O)c2c3n(c(=N)c4c(Cl)c(C#N)c(Cl)c(Cl)c24)CCCN3)cc1 | 58.2 (≈ 131 µM) |
| N#Cc1c(Cl)c(Cl)c2c(C(=O)c3ccccc3)c3n(c(=N)c2c1Cl)CCO3 | 6 (≈ 14.3 µM) |

test system: H22; assay: Antitumor activity against mouse H22 cells xenografted in Kunming mouse assessed as tumor growth inhibition rate at 20 mg/kg, po administered for 10 days relative to control; assay type: functional; settings: H22, 240 h
Method in brief: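 H22 tumour cells were harvested in exponential growth and inoculated subcutaneously into the right flank axilla. Mice were randomised into groups of 10. Test compound in 0.5% CMC-Na was given intragastrically daily for 10 days. Solvent controls got an equal volume of CMC-Na, and positive controls got cyclophosphamide 20 mg/kg ip in saline. Tumours were weighed at sacrifice to give the inhibition rate.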

| Compound | inhibition in vivo at 20 mg/kg [%] |
| --- | --- |
| O=P1(N(CCCl)CCCl)NCCCO1 (configuration not stated) [CYCLOPHOSPHAMIDE ANHYDROUS] | 56.2 |

test system: K562; assay: Anticancer activity against human K562 cells after 48 hrs by MTT assay; settings: K562, 48 h

| Compound | IC50 [µg/mL] |
| --- | --- |
| COc1ccc(C(=O)c2c3n(c(=N)c4c(F)c(C#N)c(F)c(Cl)c24)CCN3)cc1 | 0.3 (≈ 0.723 µM) |
| COc1ccc(C(=O)c2c3n(c(=N)c4c(F)c(C#N)c(F)c(F)c24)CCN3)cc1 | 0.4 (≈ 1 µM) |
| COc1ccc(C(=O)c2c3n(c(=N)c4c(Cl)c(C#N)c(Cl)c(Cl)c24)CCN3)cc1 | 0.7 (≈ 1.56 µM) |
| N#Cc1c(F)c(Cl)c2c(C(=O)c3ccccc3)c3n(c(=N)c2c1F)CCO3 | 1.7 (≈ 4.41 µM) |
| N#Cc1c(Cl)c(Cl)c2c(C(=O)c3ccccc3)c3n(c(=N)c2c1Cl)CCN3 | 0.7 (≈ 1.68 µM) |
| COc1ccc(C(=O)c2c3n(c(=N)c4c(F)c(C#N)c(F)c(F)c24)CCO3)cc1 | 1.8 (≈ 4.51 µM) |
| Cc1ccc(C(=O)c2c3n(c(=N)c4c(Cl)c(C#N)c(Cl)c(Cl)c24)CCCN3)cc1 | 9.3 (≈ 20.9 µM) |
| N#Cc1c(Cl)c(Cl)c2c(C(=O)c3ccccc3)c3n(c(=N)c2c1Cl)CCO3 | 2.2 (≈ 5.25 µM) |

test system: HepG2; assay: Anticancer activity against human HepG2 cells after 72 hrs by MTT assay; settings: HepG2, 72 h

| Compound | IC50 [µg/mL] |
| --- | --- |
| COc1ccc(C(=O)c2c3n(c(=N)c4c(F)c(C#N)c(F)c(Cl)c24)CCN3)cc1 | 1.2 (≈ 2.89 µM) |
| COc1ccc(C(=O)c2c3n(c(=N)c4c(F)c(C#N)c(F)c(F)c24)CCN3)cc1 | 0.9 (≈ 2.26 µM) |
| COc1ccc(C(=O)c2c3n(c(=N)c4c(Cl)c(C#N)c(Cl)c(Cl)c24)CCN3)cc1 | 11.3 (≈ 25.2 µM) |
| N#Cc1c(F)c(Cl)c2c(C(=O)c3ccccc3)c3n(c(=N)c2c1F)CCO3 | 3.6 (≈ 9.33 µM) |
| N#Cc1c(Cl)c(Cl)c2c(C(=O)c3ccccc3)c3n(c(=N)c2c1Cl)CCN3 | 4.4 (≈ 10.5 µM) |
| COc1ccc(C(=O)c2c3n(c(=N)c4c(F)c(C#N)c(F)c(F)c24)CCO3)cc1 | 0.5 (≈ 1.25 µM) |
| Cc1ccc(C(=O)c2c3n(c(=N)c4c(Cl)c(C#N)c(Cl)c(Cl)c24)CCCN3)cc1 | 277 (≈ 621 µM) |
| N#Cc1c(Cl)c(Cl)c2c(C(=O)c3ccccc3)c3n(c(=N)c2c1Cl)CCO3 | 0.3 (≈ 0.717 µM) |

test system: not listed separately; assay: Lipophilicity, log P of the compound; assay type: physicochemical; settings: octanol/water

| Compound | logP |
| --- | --- |
| COc1ccc(C(=O)c2c3n(c(=N)c4c(F)c(C#N)c(F)c(Cl)c24)CCN3)cc1 | 3.26 |
| COc1ccc(C(=O)c2c3n(c(=N)c4c(F)c(C#N)c(F)c(F)c24)CCN3)cc1 | 2.62 |
| COc1ccc(C(=O)c2c3n(c(=N)c4c(Cl)c(C#N)c(Cl)c(Cl)c24)CCN3)cc1 | 4.02 |
| N#Cc1c(F)c(Cl)c2c(C(=O)c3ccccc3)c3n(c(=N)c2c1F)CCO3 | 3.21 |
| N#Cc1c(Cl)c(Cl)c2c(C(=O)c3ccccc3)c3n(c(=N)c2c1Cl)CCN3 | 4.03 |
| COc1ccc(C(=O)c2c3n(c(=N)c4c(F)c(C#N)c(F)c(F)c24)CCO3)cc1 | 2.57 |
| Cc1ccc(C(=O)c2c3n(c(=N)c4c(Cl)c(C#N)c(Cl)c(Cl)c24)CCCN3)cc1 | 4.61 |
| N#Cc1c(Cl)c(Cl)c2c(C(=O)c3ccccc3)c3n(c(=N)c2c1Cl)CCO3 | 3.97 |

test system: CCRF S-180; assay: Antitumor activity against mouse S180 cells xenografted in Kunming mouse assessed as tumor growth inhibition rate at 20 mg/kg, po administered for 10 days relative to control; assay type: functional; settings: CCRF S-180, 240 h
Method in brief: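 Tumour cells taken in exponential growth and inoculated subcutaneously into the right flank axilla. Mice randomised, 10 per group. Compound in 0.5% CMC-Na given intragastrically daily for 10 days. Solvent control got an equal volume of vehicle; positive control got cyclophosphamide 20 mg/kg i.p. in saline. Tumours weighed at sacrifice; inhibition rate calculated against solvent control.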

| Compound | inhibition in vivo at 20 mg/kg [%] |
| --- | --- |
| O=P1(N(CCCl)CCCl)NCCCO1 (configuration not stated) [CYCLOPHOSPHAMIDE ANHYDROUS] | 81.7 |

test system: A-431; assay: Anticancer activity against human A431 cells after 72 hrs by MTT assay; settings: A-431, 72 h

| Compound | IC50 [µg/mL] |
| --- | --- |
| COc1ccc(C(=O)c2c3n(c(=N)c4c(F)c(C#N)c(F)c(Cl)c24)CCN3)cc1 | 1.9 (≈ 4.58 µM) |
| COc1ccc(C(=O)c2c3n(c(=N)c4c(F)c(C#N)c(F)c(F)c24)CCN3)cc1 | 7.5 (≈ 18.8 µM) |
| COc1ccc(C(=O)c2c3n(c(=N)c4c(Cl)c(C#N)c(Cl)c(Cl)c24)CCN3)cc1 | 2.1 (≈ 4.69 µM) |
| N#Cc1c(F)c(Cl)c2c(C(=O)c3ccccc3)c3n(c(=N)c2c1F)CCO3 | 2.3 (≈ 5.96 µM) |
| N#Cc1c(Cl)c(Cl)c2c(C(=O)c3ccccc3)c3n(c(=N)c2c1Cl)CCN3 | 3.4 (≈ 8.14 µM) |
| COc1ccc(C(=O)c2c3n(c(=N)c4c(F)c(C#N)c(F)c(F)c24)CCO3)cc1 | 1.5 (≈ 3.76 µM) |
| Cc1ccc(C(=O)c2c3n(c(=N)c4c(Cl)c(C#N)c(Cl)c(Cl)c24)CCCN3)cc1 | > 1000 |
| N#Cc1c(Cl)c(Cl)c2c(C(=O)c3ccccc3)c3n(c(=N)c2c1Cl)CCO3 | 14.5 (≈ 34.6 µM) |

— ChEMBL document CHEMBL1759888, “Biological evaluation of polyhalo 1,3-diazaheterocycle fused isoquinolin-1(2H)-imine derivatives” (Eur J Med Chem, 2011)
